Screening results from PubChem BioAssay.
The sample as a whole holds a higher share of hits than the screen did.
HUVEC inhibit: inhibitors of human endothelial cell proliferation; viability, % at 10 µM (by protocol); HUVEC proliferation, CellTiter-Glo luminescence, 72 h; stronger effect = lower value; actives 1.1% (n = 86,000);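 active = viability at or below 30%; inactive = viability above 30%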;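 also: 100% = median luminescence of DMSO-only cell control wells on each plate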
PTEN del growth: growth suppressors of cells with PTEN tumor suppressor deletion | HCT116 PTEN-null viability, CellTiter-Glo, 60 h; stronger effect = lower value | viability, % at 10 µM | actives 1.2% (n = 140,000) | AID 827;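 active = viability at or below a set limit, 4 SD under the median of all tested compounds, cut at about 3.7% in these data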;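 also: PTEN knockout HCT116 line with beta catenin targeted HCT116 as companion control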
Lung fibro prol: blocks proliferation of human lung fibroblasts | LL 47 human lung fibroblast viability, ATP luminescence; stronger effect = lower value | actives 1.1% (n = 85,000) | viability, % at 10 µM | AID 719;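 active = viability at or below 50% in the single dose screen; inactive = viability above 50%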;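 also: compound exposure lasted 72 h before the ATP readout; 100% = median luminescence of untreated cell-only wells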
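Material: human lung fibroblast line LL 47, low passage; Evaluation: viability percentage against median untreated-cell control; Buffer or medium: 15% FBS in IMEM; Incubation: 72 h compound exposure at 37 °C after overnight plating; Dosing: 0.1% DMSO in all compound wells; Measured by: CellTiter-Glo luminescence.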
H69AR inhibit: blocks growth of human H69AR lung tumor cells; H69AR lung tumor viability, ATP luminescence, 72 h; stronger effect = lower value; viability, % at 10 µM; actives 6% (n = 85,000); AID 598;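 active = viability at or below 40%; inactive = viability above 40%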;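 also: multidrug resistant small cell line overexpressing MRP-1 efflux transporter; 100% = mean luminescence of untreated control wells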
HCT116 bCat-KO: beta-catenin-lacking colon tumor cell growth suppression; actives 1.5% (n = 140,000); AID 818; viability, % at 10 µM; HCT116 beta-catenin knockout viability, CellTiter-Glo, 60 h; stronger effect = lower value;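 active = viability at or under a set limit, the compound median less 4 SD, cut at about 6% in these data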;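 also: 0% = Hyamine 1622 control at 20 µM and 100% = untreated cell control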
An asterisk follows results filed as active; x = not tested or not shown.

SMILES	HUVEC inhibit	PTEN del growth	Lung fibro prol	H69AR inhibit	HCT116 bCat-KO
Cn1c(O)c(C2=c3ccccc3=NC2=O)sc1=Nc1ccc(Cl)cc1	68	50	76	40*	46
Cc1oc(C(C)(C)C)cc1C(=O)N1CCCC1C(=O)O (stereo not drawn)	105	106	x	108	95
c1ccc2c(-c3ccncc3)c[nH]c2c1	82	93	106	85	94
C=CCn1c(O)c(C2=c3ccccc3=NC2=O)s/c1=N/c1nccs1	66	27	42*	23*	28
Cn1c(-c2cc(Br)ccc2O)n[nH]c1=S	88	83	93	100	90
Cc1cccc(N2CCN(C(=O)c3cccc(N4C(=O)C5CC=CC(C)C5C4=O)c3)CC2)c1C (stereo not drawn)	86	62	98	94	67
On1onc2c3cc(-c4ccccc4)nc3ccc21	40	1.2*	23*	6.0*	1.8*
CC(=O)c1cc2c(cc1NS(=O)(=O)c1ccc(C)cc1)OCCO2	60	48	81	18*	58
CN1CCc2c(sc3c2C(=O)NC(c2ccc(-c4cccc(Cl)c4)o2)N3)C1 (stereo not drawn)	48	x	94	3.3*	x
Cc1cccc(N2CCN(C(=O)c3ccc(CS(=O)(=O)c4ccccc4C)o3)CC2C)c1 (stereo not drawn)	43	15	59	25*	21
CC(=O)Nc1cccc(C(=O)/C=C/c2ccco2)c1	x	22	x	x	18
Cc1ccc(C(=O)Nc2nc3ccc(S(C)(=O)=O)cc3s2)o1	67	64	77	29*	61
CCOC(=O)c1sc(NC(=O)Nc2ccc(Cl)cc2)cc1C	x	5	x	x	5.2*
CC(C)C(C)NC(=O)CSc1nc2scc(-c3ccco3)c2c(=O)n1-c1ccccc1 (stereo not drawn)	94	98	88	78	97
Cc1ccc2nc(/C(C#N)=N/O)[nH]c2c1	94	107	96	80	88
O=C1O/C(=C\c2ccccc2)c2ccccc21	x	97	x	x	95
O=C1CSC(=S)N1c1cccnc1	94	100	103	101	110
C=CCSC(=C(C#N)C#N)c1cc2c([nH]1)CCCC2	17*	1.9*	7.4*	1.3*	2.6*
CC1CC(C)CN(c2ccc(C(=O)NCc3ccc4c(c3)OCO4)cc2[N+](=O)[O-])C1 (stereo not drawn)	x	69	x	x	81
O=C(CSc1nnc(-c2cccs2)n1-c1ccccc1)Nc1ccccc1	80	49	41*	64	56
Nc1ccc(C(=O)OC2CCOC2=O)cc1[N+](=O)[O-] (stereo not drawn)	x	97	x	x	98
C=C(C)COc1ccc(-c2nc(N)ncc2Oc2ccc(OC)cc2)c(O)c1	87	64	85	73	85
Cc1ccc(NCC(=O)N/N=C\C(Br)=C\c2ccccc2)cc1	100	2.7*	100	74	2.6*
O=[N+]([O-])c1ccc(/C=N/Nc2nc(N3CCCC3)nc(N3CCCC3)n2)o1	6.8*	44	87	26*	65
COc1ccc(C)cc1NC(=O)CN1C(=O)c2cccc3cccc1c23	47	62	55	28*	76
SMILES	HUVEC inhibit	PTEN del growth	Lung fibro prol	H69AR inhibit	HCT116 bCat-KO
COc1ccc(C(C[N+](=O)[O-])c2c(C)[nH]c3ccccc23)cc1OC (stereo not drawn)	x	85	x	x	79
O=C(O)C1C2CC3C(OC(=O)C31)C2Cl (stereo not drawn)	x	98	x	x	92
COc1ccc(C(=O)NCc2nnc(SCC(=O)Nc3nc4ccccc4s3)o2)cc1OC	x	93	x	x	93
CCC(C)(C)n1nnnc1C(c1cccnc1)N1CCN(c2cccc(C(F)(F)F)c2)CC1 (stereo not drawn)	88	70	94	78	65
Oc1ccc(C=Nc2ccc3ncccc3c2)c(O)c1	83	1.7*	106	94	1.9*
O=c1/c(=C/c2ccc([N+](=O)[O-])cc2)sc2n1CCCN=2	x	15	x	x	2.1*
COC(=O)c1cc(=O)n(Cc2ccco2)c(=Nc2ccc(F)c(Cl)c2)s1	3.1*	5	7.9*	1.5*	1.6*
CCOC(=O)c1c(NC(C)=O)sc2c1CCC(C=NCCCN(CC)CC)=C2Sc1ccccc1	3.2*	x	69	0.7*	x
O=c1c2ccccc2nc2c3ccccc3c(NCc3ccco3)nn12	82	66	94	74	68
